From PubChem BioAssay AID1216 (Sanford-Burnham Center for Chemical Genomics, 2008) come the findings set out here.

Molecules are shown by their SMILES. Screen size: about 190,000 compounds; about 660 (0.35%) were called active.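 Rule for the calls: active = activation factor of 2 or more at 20 µM; inactive = the rest.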 This excerpt belongs to a sample that is enriched for actives.

Mannose-6-phosphate isomerase (Homo sapiens), sequence (P34949 whole entry, looked up): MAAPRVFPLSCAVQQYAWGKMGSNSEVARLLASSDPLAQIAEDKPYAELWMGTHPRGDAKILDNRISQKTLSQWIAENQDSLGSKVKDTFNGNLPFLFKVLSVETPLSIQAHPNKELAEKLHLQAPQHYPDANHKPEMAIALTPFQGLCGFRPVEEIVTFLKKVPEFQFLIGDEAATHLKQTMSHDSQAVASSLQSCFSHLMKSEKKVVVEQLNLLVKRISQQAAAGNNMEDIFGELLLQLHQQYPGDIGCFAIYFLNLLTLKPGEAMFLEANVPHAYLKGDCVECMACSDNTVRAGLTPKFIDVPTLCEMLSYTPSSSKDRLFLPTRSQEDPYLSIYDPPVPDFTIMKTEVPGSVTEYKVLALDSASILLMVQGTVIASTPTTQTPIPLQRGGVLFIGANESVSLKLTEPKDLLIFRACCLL

This assay addresses Mannose-6-phosphate isomerase (Homo sapiens) (UniProt P34949). The assay can be described thus: human PMI activators, high substrate, primary screen, biochemical, fluorescence intensity, near-saturating mannose 6-phosphate (AID 1216). Particulars: coupled PMI enzyme assay, resazurin fluorescence, 20 min; at 20 µM; active compounds read high; 1 = untreated enzyme, 0 = substrate-free blank. The procedure, abridged:
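test system = human PMI in coupled enzyme assay | medium = HEPES-buffered pH 7.4 with magnesium and detergent | also added = 1.0 mM mannose-6-phosphate substrate with 0.22 mM NADP+ | compound = 20 µM single dose | times = 20 min incubation at room temperature | measured by = resorufin fluorescence (Ex 544/Em 590 nm) from resazurin via diaphorase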
On to `CCCC(=O)Nc1cccc(NC(=S)NC(=O)C(C)Oc2ccc(Cl)cc2Cl)c1` (centres undefined), for which the activation factor was 1 (inactive).
Turning to `O=C(CN1CCN(CC(=O)Nc2ccc3c(c2)OCO3)CC1)Nc1ccc(F)cc1`, the activation factor was 1 (inactive).
Then `NC(=O)c1ccccc1N(Cc1ccccc1)S(=O)(=O)c1ccccc1`, with 1 (inactive).
As for `COc1ccc(-c2c3c(=O)n(C)c(=O)n(C)c3cn2-c2cccc(OC)c2)cc1`, the figure is 1.2 (inactive); as for `Cc1cc(SCC(=O)NCCN2C(=O)CSC2=O)nc2ccccc12`, 1.2 (inactive); as for `Cc1cccc(C)c1NC(=S)N(Cc1cccnc1)Cc1ccccc1Cl`, 0.8 (inactive).
Then `NS(=O)(=O)c1cccc(NC(=O)CN2CCCc3ccccc32)c1`, with 1.1 (inactive); and `CCN(CC)CCN1C(=O)C(=O)/C(=C(/O)c2cnn(-c3ccccc3)c2C)C1c1cccs1` (centres undefined), with 2 (active).
In the case of `O=C(NNC1CC(=O)N(c2cccc(Cl)c2)C1=O)c1cccnc1` (centres undefined), the activation factor is 1.2 (inactive).
Then `Cc1ccc(C2=NN(C(=O)COc3ncnc4ccccc34)C(c3ccco3)C2)cc1` (centres undefined), with 0.8 (inactive); and `COc1ccc(C2CC(c3cccs3)=NN2c2ccc(F)cc2)cc1OC` (centres undefined), with 2.2 (active).
As for `O=C(CCCn1c(=O)c2sccc2n(CC(=O)NCC2CCCO2)c1=O)NCc1ccco1` (centres undefined), the figure is 0.9 (inactive); as for `O=C(/C=C/c1ccc(Cl)c([N+](=O)[O-])c1)c1cccnc1`, 1.1 (inactive); as for `Cc1ccc(-c2nn(-c3cccc(F)c3)cc2CNCCc2ccncc2)o1`, 1 (inactive).
Then `O=C(Nc1ccc([N+](=O)[O-])cc1)C1CC12CCC2` (centres undefined), with 1.1 (inactive).
Turning to `OCC(O)CN(c1ccccc1)c1ccccc1` (centres undefined), the activation factor is 1 (inactive).
As for `COc1ccc2c(-c3ccccc3)cc(SCC(=O)N(C)C3CCS(=O)(=O)C3)nc2c1` (centres undefined), the figure is 1.3 (inactive); as for `COc1ccc(C(=O)Nc2ccc(F)cc2F)cc1`, 2 (active); as for `Cc1nn(-c2ccc([N+](=O)[O-])cc2)c(N)c1-c1ccccc1`, 1 (inactive).
As for `Cc1ccc(N/N=C2\COC(C)(C)CC2=O)cc1`, the figure is 1.9 (inactive).
As for `CCCCN=C1C([N+](=O)[O-])=CC=C2C1=NC1(CCCCC1)N2O`, the figure is 0.5 (inactive); as for `COc1ccc(Cc2nnnn2CC(=O)O)cc1`, 1.1 (inactive); as for `COC(=O)C(=Nc1ccccc1)/C(C(=O)C(=O)N(C)c1ccccc1)=C(\O)c1ccc(Cl)cc1`, 0.8 (inactive).
Turning to `C=CCN(C(=O)c1cc(C)cc(C)c1)C1(C(=O)Nc2ccccc2)CCN(C(C)C)CC1`, the activation factor was 1 (inactive).
Consider `COc1ccc(Cc2nnc(SC)[nH]c2=O)cc1`, for which the activation factor is 2 (active).
Then `CCOC(=O)C1=C(CN2CCCCCC2)NC(=O)NC1c1cccc([N+](=O)[O-])c1` (centres undefined), with 0.9 (inactive); and `C/C=C/C=C/C(=O)OCC(=O)Nc1ccc(Cl)cc1`, with 1 (inactive); and `COc1ccc(/C=N/N=C2/C(=O)Nc3ccccc32)cc1O`, with 1 (inactive).
As for `Cc1cc(C)cc(C(=O)NCC(=O)OCC(=O)N2CCCCC2)c1`, the figure is 1.2 (inactive).
